Bioassay records: PubChem BioAssay, several laboratories
The list is not random: actives were taken first. Their share in the collection is about 2.6%.
VIM-2 inh: blocks Pseudomonas aeruginosa VIM-2 metallo-beta-lactamase | purified VIM-2, nitrocefin hydrolysis, epi-absorbance fluorescence | inhibition, % at 5.6 µM | AID 1527 | actives 0.89% (n = 290,000);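 active = inhibition above the mean of all tested compounds plus 3 SD, cutoff set per screening run, cut at about 7.5% in these data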;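 also: red hydrolysis product quenches plate fluorescence so inhibitors raise well fluorescence; 0% = enzyme with DMSO and 100% = DMSO without enzyme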
IMP-1 inh-1: inhibitors of Pseudomonas aeruginosa IMP-1 metallo-beta-lactamase | purified IMP-1, nitrocefin hydrolysis, epi-absorbance fluorescence | inhibition, % at 5.6 µM | actives 0.45% (n = 290,000) | AID 1556;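 active = inhibition above the mean plus 3 SD of all compounds in the same screening run, cut at about 4.5% in these data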;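 also: 0% = IMP-1 with DMSO and 100% = DMSO wells lacking enzyme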
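System: Purified IMP-1 | Read-out basis: Percent enzyme inhibition | Controls: IMP-1 with DMSO as 0%, enzyme-free DMSO as 100% | Replicates: One well per compound | Doses: 5.6 µM nominal single concentration | Detection: Epi-absorbance fluorescence, 480 nm excitation, 530 nm emission | Incubation: 25 °C, 15 min preincubation, 25 min reaction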
PHOSPHO1 block: blocks human PHOSPHO1 phosphatase activity | recombinant PHOSPHO1, absorbance phosphatase assay | inhibition, % at 13.3 µM | actives 1.1% (n = 290,000); in the data active = inhibition above about 60%
Target sequence (Q8TCT1 whole entry, looked up): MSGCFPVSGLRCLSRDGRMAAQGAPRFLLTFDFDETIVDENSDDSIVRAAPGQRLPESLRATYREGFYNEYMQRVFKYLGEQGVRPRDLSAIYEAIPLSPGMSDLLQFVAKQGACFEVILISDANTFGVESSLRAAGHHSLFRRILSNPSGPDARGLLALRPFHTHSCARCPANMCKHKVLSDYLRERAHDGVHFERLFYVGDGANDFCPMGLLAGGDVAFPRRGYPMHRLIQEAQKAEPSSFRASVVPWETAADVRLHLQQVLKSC
ARFGAP1 inh: rat ARFGAP1 inhibition; Arfgap1-stimulated ARF1 GTP hydrolysis, GDP FP detection; Q62848; actives 0.26% (n = 360,000); inhibition, % at 16.5 µM;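 active = inhibition above a per-plate limit, mean inhibition of low control wells plus 3 SD, cut at about 25% in these data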;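 also: 0% = DMSO wells with enzyme and 100% = wells lacking Arfgap1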
Target sequence (Q62848 1-136 limits assumed): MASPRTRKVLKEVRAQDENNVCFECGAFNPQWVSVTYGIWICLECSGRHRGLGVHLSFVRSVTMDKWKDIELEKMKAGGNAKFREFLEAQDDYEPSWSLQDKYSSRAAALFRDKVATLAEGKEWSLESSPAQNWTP
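Material: rat Arfgap1 catalytic domain, aa 1-136; also added: human ARF1(Δ1-17)-GTP substrate; compound dosing: one concentration, 16.5 µM, DMSO 1.26%; incubation: GTP hydrolysis reaction 2 h at 25 °C; measured by: Tracer-displacement fluorescence polarization with EDTA stop, 620/688 nm; evaluation: % inhibition from polarization; repeats: one replicate per compound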
Calb FLC: affects C. albicans growth with fluconazole; actives 0.57% (n = 300,000); C. albicans CaCi-2 + fluconazole, Alamar Blue growth, 48 h; growth inhibition, % (no concentration beside the values);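 active = growth inhibition above about 58% in most replicates, limit read from the data, passing the limit was not always enough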;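 also: all wells also contain fluconazole at 8 µg/ml as a sub-toxic cotreatment; 0% = median of DMSO wells and 100% = median of geldanamycin control wells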
ASAP1 inh: ASAP1 ArfGAP inhibition. Q9ULH1. ASAP1-stimulated ARF1 GTP hydrolysis, GDP FP detection. inhibition, % at 16.5 µM. actives 0.19% (n = 360,000). AID 624377; in the data active = inhibition above about 25%;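 also: 0% = vehicle with enzyme and substrate and 100% = no enzyme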
IMP-1 inh-2: IMP-1 inhibition, counter-screen for VIM-2 inhibitors | inhibition, % at 5.6 µM | purified IMP-1, nitrocefin hydrolysis, epi-absorbance fluorescence | AID 1856 | shares compounds with VIM-2 inh | 1,300 tested, under 10 active; call rule not given here;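 also: 0% = enzyme with vehicle and 100% = vehicle without enzyme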
VIM-2 FRET ctr: VIM-2 FRET inhibition, artifact counter-screen; actives 23% (n = 1,300); shares compounds with VIM-2 inh; purified VIM-2, CCF2 FRET substrate hydrolysis; AID 1857; inhibition, % at 5.6 µM;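 active = inhibition above the mean of all tested compounds plus 3 SD, cut at about 19% in these data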;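 also: 0% = VIM-2 plus DMSO and 100% = no enzyme wells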
TEM-1 inh: TEM-1 inhibition, counter-screen for VIM-2 inhibitors; inhibition, % at 5.6 µM; actives 3% (n = 1,300); Purified TEM-1, nitrocefin hydrolysis, epi-absorbance fluorescence; shares compounds with VIM-2 inh;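 active = inhibition above that campaign's mean inhibition plus 3 SD, cut at about 0.46% in these data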;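 also: 0% = TEM-1 with DMSO and 100% = TEM-1 with 100 µM potassium clavulanate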
Target sequence (P62593 whole entry, looked up): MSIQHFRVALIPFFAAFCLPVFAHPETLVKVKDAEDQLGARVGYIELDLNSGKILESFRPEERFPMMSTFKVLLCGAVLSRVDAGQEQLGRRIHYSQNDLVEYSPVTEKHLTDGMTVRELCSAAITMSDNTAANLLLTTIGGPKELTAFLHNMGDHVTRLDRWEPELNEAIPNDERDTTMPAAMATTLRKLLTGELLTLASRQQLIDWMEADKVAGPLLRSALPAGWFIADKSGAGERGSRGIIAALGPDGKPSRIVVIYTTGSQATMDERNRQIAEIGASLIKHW
VIM-2 inh conf: confirmation of P. aeruginosa VIM-2 metallo-beta-lactamase inhibitors; purified VIM-2, nitrocefin hydrolysis, epi-absorbance; shares compounds with VIM-2 inh; actives 96% (n = 1,300); inhibition, % at 5.6 µM;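 active = inhibition of the VIM-2 beta-lactamase enzyme above about 11% from the earlier first-round screen, limit read from the data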;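 also: 0% = VIM-2 with DMSO and 100% = buffer wells without enzyme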
* marks the source's active call; other numbers are inactive results; . = no result shown.

SMILES	VIM-2 inh	IMP-1 inh-1	PHOSPHO1 block	ARFGAP1 inh	Calb FLC	ASAP1 inh	IMP-1 inh-2	VIM-2 FRET ctr	TEM-1 inh	VIM-2 inh conf
CCCCc1n[nH]c(=S)n1Cc1ccc(C)cc1	23*	-1	28	6	-74	3	-2	37*	-3	26*
CN(C)c1ccc(/C=N/N(CCC(=O)NC(C)(C)C)C2=NS(=O)(=O)c3ccccc32)cc1	20*	-3	28	2	22	5	-4	-1	-7	4
COc1ccc(C)cc1Nc1cc(C)nc2nc(C)nn12	26*	-4	-2	2	-1	3	-2	-1	-6	40*
COC(=O)c1c(C(=O)OC)c2oc3ccccc3n2c1Cl	14*	-3	-4	-11	10	-4	-2	2	-5	18*
Cc1nc(NCc2ccccn2)c2c3c(sc2n1)CCCC3	5	-4	-3	5	51	-18	.	.	.	.
CCC(CO)Nc1ccc(-c2nn(C)c(=O)c3ccccc23)cc1[N+](=O)[O-] (configuration not stated)	25*	-1	19	-6	11	-2	-4	-2	-8	45*
CCOC(=O)c1c(C)n(C)c2ccc(OCC(O)CN3CCCCCC3)cc12 (configuration not stated)	7	-1	-7	10	-5	-4	.	.	.	.
COc1ccccc1Cn1c(=S)[nH]c2cc(C(=O)N3CCN(c4ccccc4OC)CC3)ccc2c1=O	-6	-2	23	5	-3	3	.	.	.	.
CSC1=N/C(=C/c2ccc(-n3cncn3)cc2)C(=O)N1	14*	1	0	8	9	3	-3	-2	-9	55*
CNC(=O)c1c(NC(=O)c2ccc(S(=O)(=O)N3CCCC3)cc2)sc2c1CCN(C(C)C)C2	1	-2	38	-1	7	2	.	.	.	.
CC1(C)CC(Cc2ccc(Cl)nc2)N(C(=O)OC(C)(C)C)C1 (configuration not stated)	.	.	.	1	.	-2	.	.	.	.
C=CCN(CC=C)Cc1c(O)ccc2c1oc(=O)c1ccccc12	17*	-2	.	0	25	-1	-3	-21	-5	44*
COc1ccc2c(c1)CC/C(=C\c1ccc(OC)c(Cn3cccn3)c1)C2=O	0	-4	-6	7	-4	14	.	.	.	.
CCC(CO)Nc1ccc(-c2n[nH]c(=O)c3ccccc23)cc1[N+](=O)[O-] (configuration not stated)	22*	-2	7	-4	7	4	-4	-4	-8	32*
O=C(CSc1nnc(NC(=O)c2ccccc2F)s1)NC1CCCC1	13*	-3	0	-2	4	-4	-3	24*	-5	15*
COc1cc(/C=C/c2nc(N)nc(-c3ccccc3O)n2)cc(OC)c1OC	-1	0	-6	14	-11	24	.	.	.	.
CN(CCO)c1ccc(-c2n[nH]c(=O)c3ccccc23)cc1[N+](=O)[O-]	16*	-4	30	2	0	-1	-3	-3	-6	27*
CCc1c(-c2cccc(OC)c2)ncn1CCc1ccccc1OC	.	.	.	7	.	2	.	.	.	.
Nc1nc(NCCCN2CCOCC2)nc(Nc2ccc(Cl)cc2)c1[N+](=O)[O-]	7	-3	20	10	27	11	.	.	.	.
CCCC(=O)Nc1ccc(C(=O)NNC(=S)NC(=O)c2cccs2)cc1	-3	-3	-59	2	-6	-9	.	.	.	.
CCN(CC)C(=O)Cn1c(C)c(/C=C/c2cc[n+](C)cc2)c2ccccc21	3	2	-2	2	-5	8	.	.	.	.
CC(=O)Nc1ccc(S(=O)(=O)NCCC(=O)NCCc2ccc(F)cc2)cc1	1	0	5	-5	3	10	.	.	.	.
C[C@H](CO)N1C[C@H](C)[C@H](CN(C)C(=O)Nc2ccc3c(c2)OCO3)OCc2cnnn2CCCC1=O	.	.	.	0	.	-5	.	.	.	.
CCOc1ccccc1C(=O)Nc1cccc(-c2ccc3nncn3n2)c1	21*	0	16	14	13	-3	-3	1	-8	31*
Cc1ccc2cc(C(c3nnnn3Cc3ccccc3)N3CCN(c4ccccc4)CC3)c(=O)[nH]c2c1 (configuration not stated)	-2	-1	-44	0	8	-17	.	.	.	.
SMILES	VIM-2 inh	IMP-1 inh-1	PHOSPHO1 block	ARFGAP1 inh	Calb FLC	ASAP1 inh	IMP-1 inh-2	VIM-2 FRET ctr	TEM-1 inh	VIM-2 inh conf
CC(C)(C)N1C(=O)c2ccccc2NC(=O)C1C(=O)Nc1ccc2c(c1)OCCO2 (configuration not stated)	.	.	.	0	.	10	.	.	.	.
CCOc1cc2[nH]c(=S)n(Cc3ccc(C(=O)NCCCOC)cc3)c(=O)c2cc1OCC	-4	-4	26	14	-2	17	.	.	.	.
COc1ccc(-c2nc3c(C)cc(Br)cn3c2Cc2ccc(C)cc2)cc1OC	.	.	.	10	.	2	.	.	.	.
COCCNc1cc(C)c(C#N)c2nc3ccccc3n12	26*	0	5	-6	7	5	-3	-10	-6	39*
Cc1cccc(C2c3[nH]c4ccccc4c3CCN2C(=O)c2cc(CC(C)C)[nH]c(=O)n2)n1 (configuration not stated)	24*	-2	20	1	4	5	-4	58*	-5	36*
Cc1cc(C(=O)Nc2ccc(N3CCCCC3)cc2)no1	-1	-3	33	5	-26	-6	.	.	.	.
O=C1C=C(N2CCN(c3ccccn3)CC2)C(=O)c2c(O)ccc(O)c21	.	.	.	-9	.	-7	.	.	.	.
COc1ccc2c(c1)[C@@H](NC(=O)C(F)(F)F)[C@@H]1CCCC[C@]21c1ccccc1	.	.	.	14	.	-3	.	.	.	.
COc1ccc2cc(C(c3nnnn3Cc3ccc(F)cc3)N3CCCCCC3)c(=O)[nH]c2c1 (configuration not stated)	-2	-2	-42	9	-1	12	.	.	.	.
Cc1nn2c(-c3ccc(S(=O)(=O)N4CCN(CCO)CC4)o3)nnc2c2ccccc12	26*	0	32	6	1	6	-2	8	-3	35*
CC12CCC(c3c(C(=O)O)nn(-c4ccccc4)c31)C2(C)C (configuration not stated)	14*	0	1	-3	30	8	-3	26*	-2	18*
CCCc1[nH][nH]c(=O)c1C(c1ccc(Cl)cc1)C(C#N)C#N (configuration not stated)	12*	-3	20	-1	6	9	-4	15	-6	0
CCn1c(CCCCc2n[nH]c(=S)n2CC)n[nH]c1=S	0	-5	42	13	-6	-4	.	.	.	.
CCN1CCCC1CN(Cc1cc2ccc(C)cc2[nH]c1=O)C(=S)Nc1ccc(F)cc1 (configuration not stated)	10*	0	-19	-1	4	-12	.	.	.	.
CC(=O)Cn1cnc2c(sc3nc(C)cc(C)c32)c1=O	14*	-3	36	3	21	-9	-3	-2	-5	17*
